Results reported in ChEMBL document CHEMBL1128367, “Synthesis of 4"-deoxy motilides: identification of a potent and orally active prokinetic drug candidate” (J Med Chem, 1995).

Columns and labels:
Oryctolagus cuniculus = species on record: Oryctolagus cuniculus; test: The compound was tested in vitro for prokinetic activity as smooth muscle contractility in isolated rabbit duodenum; format: functional, Muscle tissue
[1] = Activity relative to erythromycin A
[2] = Oral bioavailability in dog; format: ADME, organism-based, Canis lupus familiaris; settings: in vivo
In short: (§1)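 Groups of fasted male/female beagle dogs received the lactobionate salt as a 2 mg/mL solution, at 0.5 mg/kg iv or 1 mg/kg po. Blood was sampled at set times over 12 h. Parent drug was extracted from alkalized plasma with EtOAc:hexane (1:1) and measured by reverse-phase HPLC (pH 6.9 phosphate mobile phase) with oxidative electrochemical detection. The assay was linear over 0-500 ng/mL, with LOQ ~7 ng/mL.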

[3] = Half life period after oral administration in the dog; format: ADME, organism-based, Canis lupus familiaris; settings: in vivo; in short: as §1

Compound | Relative activity [1] | bioavailability [2] [%] | half-life [3] [min] | pED50 (Oryctolagus cuniculus)
CC[C@H]1OC(=O)[C@H](C)[C@@H](O[C@H]2C[C@@](C)(OC)C[C@H](C)O2)[C@H](C)[C@@H](O[C@@H]2O[C@H](C)C[C@H](N(C)C)[C@H]2O)[C@@]2(C)CC(C)=C(O2)[C@H](C)[C@@H](O)[C@]1(C)O | 2.56 | – | – | 8.41
CC[C@H]1OC(=O)[C@H](C)[C@@H](O[C@H]2C[C@@](C)(OC)C[C@H](C)O2)[C@H](C)[C@@H](O[C@@H]2O[C@H](C)C[C@H](N(C)CC)[C@H]2O)[C@@]2(C)CC(C)=C(O2)[C@H](C)[C@@H](O)[C@H]1C [ALEMCINAL] | > 6.15 | 39 | 330 | >12
CC[C@H]1OC(=O)[C@H](C)[C@@H](O[C@H]2C[C@@](C)(OC)C[C@H](C)O2)[C@H](C)[C@@H](O[C@@H]2O[C@H](C)C[C@H](N(C)C)[C@H]2O)[C@@]2(C)CC(C)=C(O2)[C@H](C)[C@@H](O)[C@H]1C | 5.41 | – | – | 11.26
CC[C@H]1OC(=O)[C@H](C)[C@@H](O[C@H]2C[C@@](C)(OC)C[C@H](C)O2)[C@H](C)[C@@H](O[C@@H]2O[C@H](C)C[C@H](N(C)CC)[C@H]2O)[C@@]2(C)CC(C)=C(O2)[C@H](C)[C@@H](O)[C@]1(C)O | 5.3 | 2.7 | 156 | 11.15
CC[C@H]1OC(=O)[C@H](C)[C@@H](O[C@H]2C[C@@](C)(OC)[C@@H](O)[C@H](C)O2)[C@H](C)[C@@H](O[C@@H]2O[C@H](C)C[C@H](N(C)C)[C@H]2O)[C@](C)(O)C[C@@H](C)C(=O)[C@H](C)[C@@H](O)[C@]1(C)O [ERYTHROMYCIN] | – | – | – | 5.85
CC[C@H]1OC(=O)[C@H](C)[C@@H](O[C@H]2C[C@@](C)(OC)C[C@H](C)O2)[C@H](C)[C@@H](O[C@@H]2O[C@H](C)C[C@H](NC)[C@H]2O)[C@@]2(C)CC(C)=C(O2)[C@H](C)[C@@H](O)[C@H]1C | > 6.15 | 23.8 | 120 | >12
CC[C@H]1OC(=O)[C@H](C)[C@@H](O[C@H]2C[C@@](C)(OC)[C@@H](O)[C@H](C)O2)[C@H](C)[C@@H](O[C@@H]2O[C@H](C)C[C@H](N(C)C)[C@H]2O)[C@@]2(C)CC(C)=C(O2)[C@H](C)[C@@H](O)[C@H]1C | 2.83 | – | – | 8.68

Further lines, with some results ahead:

Relative activity [1] | bioavailability [2] [%] | half-life [3] [min] | Compound | pED50 (Oryctolagus cuniculus)
2.55 | – | – | CC[C@H]1OC(=O)[C@H](C)[C@@H](O[C@H]2C[C@@](C)(OC)[C@@H](O)[C@H](C)O2)[C@H](C)[C@@H](O[C@@H]2O[C@H](C)C[C@H](N(C)C)[C@H]2O)[C@@]2(C)CC(C)=C(O2)[C@H](C)[C@@H](O)[C@]1(C)O | 8.4
3.89 | – | – | CC[C@H]1OC(=O)[C@H](C)[C@@H](O[C@H]2C[C@@](C)(OC)C[C@H](C)O2)[C@H](C)[C@@H](O[C@@H]2O[C@H](C)C[C@H](NC)[C@H]2O)[C@@]2(C)CC(C)=C(O2)[C@H](C)[C@@H](O)[C@]1(C)O | 9.74
2.6 | 1.4 | 144 | CC[C@H]1OC(=O)[C@H](C)[C@@H](O[C@H]2C[C@@](C)(OC)[C@@H](O)[C@H](C)O2)[C@H](C)[C@@H](O[C@@H]2O[C@H](C)C[C@H](N(C)CC)[C@H]2O)[C@@]2(C)CC(C)=C(O2)[C@H](C)[C@@H](O)[C@]1(C)O | 8.45
1.3 | – | – | CC[C@H]1OC(=O)[C@H](C)[C@@H](O[C@H]2C[C@@](C)(OC)[C@@H](O)[C@H](C)O2)[C@H](C)[C@@H](O[C@@H]2O[C@H](C)C[C@H](NC)[C@H]2O)[C@@]2(C)CC(C)=C(O2)[C@H](C)[C@@H](O)[C@]1(C)O | 7.1
